This passage reports inhibition, Activity and Stability results from ChEMBL document CHEMBL1811904, “Preventive oral treatment with resveratrol pro-prodrugs drastically reduce colon inflammation in rodents” (J Med Chem, 2010).

For data set [1], the system named is CCD-18Co. Description: Antiinflammatory activity in human CCD-18Co cells assessed inhibition of IL1beta-induced PGE2 production at 1 to 7.5 uM after 18 hrs. The class given is functional, cell-based.
Data set [2] can be described thus: Cytotoxicity against human CCD-18Co cells at >10 uM after 8 hrs by MTT assay. The class given is cell-based. (In general: Tetrazolium assays rely on reduction of a dye to a coloured formazan, in cell work by metabolically active cells.)
For data set [3], the system named is Mus musculus. The data set is described as follows: Antiinflammatory activity in C57BL/6J mouse model of DSS-induced colon inflammation assessed as reduction of colon IL6 level at 2.1 mg/kg/day, po for 21 days followed by compound dosing for 8 days co-administered with DSS followed by 2.1 mg/kg/day, po dosing for 6 days in absence of DSS measured on days 29 and day 35 by chemiluminescence assay. In kind it is functional, organism-based. Put shortly:
(§1)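 After 21 days of chow with compound at 2.1 mg/kg day and 8 days of 1% DSS, distal colon mucosa (40 mg) homogenized in PBS with protease inhibitors and spun 15,000g, 30 min, 4 °C. Supernatants pooled per group to 300 µg protein and run on a 40-cytokine mouse inflammation antibody array. Chemiluminescent detection, densitometry; duplicate measurements.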

Data set [4] has as its system Mus musculus. The data set is described as follows: Antiinflammatory activity in C57BL/6J mouse model of DSS-induced colon inflammation assessed as preservation of mucosal architecture at 2.1 mg/kg/day, po for 21 days followed by compound dosing for 8 days co-administered with DSS followed by 2.1 mg/kg/day, po dosing for 6 days in absence of DSS measured on days 29 and day 35. In kind it is functional, organism-based. The gist of the method: (§2)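 Standard chow with compound at 2.1 mg/kg day for 21 days, then 1% DSS in sterilized drinking water ad libitum for the last 8 days (29 days total); n=10 per group, with control and DSS-only groups. Distal colon sections stained with hematoxylin and eosin and scored by Araki system: 0-4 each for surface epithelial loss, crypt destruction, inflammatory cell infiltration (max 12); mean ± SEM, Kruskal-Wallis then Mann-Whitney.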

The test system of data set [5] is CCD-18Co. Description: Antiinflammatory activity in human CCD-18Co cells assessed as inhibition of IL1beta-induced PGE2 production at 2.5 to 25 uM after 18 hrs. The class given is functional, cell-based.
The test system of data set [6] is Mus musculus. The data set is described as follows: Antiinflammatory activity in C57BL/6J mouse model of DSS-induced colon inflammation assessed as reduction in disease activity index at 2.1 mg/kg/day, po for 21 days followed by compound dosing for 8 days co-administered with DSS followed by 2.1 mg/kg/day, po dosing for 6 days in absence of DSS measured on days 29 and day 35. The class given is functional, organism-based. Put shortly: (§3)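 Diet supplemented at 2.1 mg/kg day for 21 days before 8 days of 1% DSS in sterilized drinking water ad libitum; n=10 per group. Body weight followed through DSS and recovery phases; DAI combines stool blood, stool consistency and weight loss. ANOVA with Tukey post-hoc, mean ± SD.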

Data set [7] deals with Mus musculus. Description: Antiinflammatory activity in C57BL/6J mouse model of DSS-induced colon inflammation assessed as reduction of colon TNFRp55 level at 2.1 mg/kg/day, po for 21 days followed by compound dosing for 8 days co-administered with DSS followed by 2.1 mg/kg/day, po dosing for 6 days in absence of DSS measured on days 29 and day 35 by chemiluminescence assay. The class given is functional, organism-based. The gist of the method: as §1

Data set [8] concerns Mus musculus. The data set is described as follows: Increase in Lactobacilli count in C57BL/6J mouse distal colon mucosa with DSS-induced colon inflammation at 2.1 mg/kg/day, po for 21 days followed by compound dosing for 8 days co-administered with DSS followed by 2.1 mg/kg/day, po dosing for 6 days in absence of DSS by fecal microbiota analysis relative to control. In kind it is functional, organism-based. Put shortly: (§4)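 Fecal samples collected on days 0, 21 (before DSS) and 29 (after 8 days of 1% DSS) from mice fed 2.1 mg/kg day compound in chow. Bifidobacteria, lactobacilli, clostridia, enterobacteria and E. coli counted; ANOVA with Tukey post-hoc, mean ± SD.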

Data set [9] deals with Mus musculus. Description: Antiinflammatory activity in C57BL/6J mouse model of DSS-induced colon inflammation assessed as reduction in disease activity index at 2.1 mg/kg/day, po for 8 days co-administered with DSS measure on day 8. The class given is functional, organism-based. Put shortly: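 No pre-feeding: compound co-administered with 1% DSS in drinking water for 8 days at 2.1 mg/kg day; n=14 per group, with DSS-only and untreated control groups. DAI scored from stool blood, stool form and weight loss.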

The test system of data set [10] is Mus musculus. Description: Effect on body weight in C57BL/6J mouse model of DSS-induced colon inflammation at 2.1 mg/kg/day, po for 21 days followed by compound dosing for 8 days co-administered with DSS followed by 2.1 mg/kg/day, po dosing for 6 days in absence of DSS measured on days 29 and day 35. The class given is functional, organism-based. Put shortly:
as §3

Data set [11] has as its system Mus musculus. Description: Increase in Bifidobacterial count in C57BL/6J mouse distal colon mucosa with DSS-induced colon inflammation at 2.1 mg/kg/day, po for 21 days followed by compound dosing for 8 days co-administered with DSS followed by 2.1 mg/kg/day, po dosing for 6 days in absence of DSS by fecal microbiota analysis relative to control. The class given is functional, organism-based. Put shortly:
as §4

The test system of data set [12] is Mus musculus. The data set is described as follows: Antiinflammatory activity in C57BL/6J mouse model of DSS-induced colon inflammation assessed as reduction of colon MIG level at 2.1 mg/kg/day, po for 21 days followed by compound dosing for 8 days co-administered with DSS followed by 2.1 mg/kg/day, po dosing for 6 days in absence of DSS measured on days 29 and day 35 by chemiluminescence assay. The class given is functional, organism-based. Put shortly:
as §1

Data set [13] has as its system Mus musculus. Description: Antiinflammatory activity in C57BL/6J mouse model of DSS-induced colon inflammation assessed as reduction in morphological signs of cell damage at 2.1 mg/kg/day, po for 21 days followed by compound dosing for 8 days co-administered with DSS followed by 2.1 mg/kg/day, po dosing for 6 days in absence of DSS measured on days 29 and day 35. In kind it is functional, organism-based. Put shortly: as §2

For data set [14], the system named is Mus musculus. The data set is described as follows: Antiinflammatory activity in C57BL/6J mouse model of DSS-induced colon inflammation assessed as reduction of colon MIP1gamma level at 2.1 mg/kg/day, po for 21 days followed by compound dosing for 8 days co-administered with DSS followed by 2.1 mg/kg/day, po dosing for 6 days in absence of DSS measured on days 29 and day 35 by chemiluminescence assay. In kind it is functional, organism-based. Put shortly:
as §1

Data set [15] deals with Mus musculus. Description: Reduction in Escherichia coli count in C57BL/6J mouse distal colon mucosa with DSS-induced colon inflammation at 2.1 mg/kg/day, po for 21 days followed by compound dosing for 8 days co-administered with DSS followed by 2.1 mg/kg/day, po dosing for 6 days in absence of DSS by fecal microbiota analysis relative to control. The class given is functional, organism-based. Put shortly: as §4

Data set [16] deals with Caco-2. Description: Metabolic stability in human Caco2 cells after 6 hrs by LC-MS-MS analysis. The class given is ADME, cell-based. As to conditions: caco-2, 6 h. Put shortly: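 Compounds incubated with human colon Caco-2 cells; cell media sampled at 6 h and analyzed by LC-MS-MS for parent compound and hydrolysis/conjugation products.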
Data set [17] deals with Mus musculus. Description: Increase in Clostridia count in C57BL/6J mouse distal colon mucosa with DSS-induced colon inflammation at 2.1 mg/kg/day, po for 21 days followed by compound dosing for 8 days co-administered with DSS followed by 2.1 mg/kg/day, po dosing for 6 days in absence of DSS by fecal microbiota analysis relative to control. The class given is functional, organism-based. Put shortly:
as §4

In data set [18] the test system is CCD-18Co. The data set is described as follows: Antiinflammatory activity in human CCD-18Co cells assessed inhibition of IL1beta-induced PGE2 production at 1 uM after 18 hrs. In kind it is functional, cell-based.
In data set [19] the test system is Stomach. Description: Stability in C57BL/6J mouse stomach at 84 mg/kg administered through intragastric route measured after 8 hrs by HPLC-MS-MS analysis. The class given is ADME, organism-based. On the set-up: dose 84 mg/kg, route intragastric. The settings on record: in vivo, po. Put shortly:
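Healthy mice given 84 mg/kg by intragastric probe in ethanol:water (5:95, v:v); n=24 per group, three killed at each of 0.25, 0.5, 1, 2, 4, 8, 12 and 24 h. Stomach contents analyzed by HPLC-MS-MS for parent compounds and metabolites; AUC and Cmax derived.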

Active and inactive are the calls of the source. The rule behind the calls is not given here.

For the molecule `CCCCCCCCCCCCCCCC(=O)OC[C@H]1O[C@@H](Oc2cc(O)cc(/C=C/c3ccc(O)cc3)c2)[C@H](O)[C@@H](O)[C@@H]1O`, the inhibition entry in data set [1] is “Active”. Also, the Activity result in data set [2] is on record as “Toxic”.
For `OC[C@H]1O[C@@H](Oc2cc(/C=C/c3ccc(O)cc3)cc(O[C@@H]3O[C@H](CO)[C@@H](O)[C@H](O)[C@H]3O)c2)[C@H](O)[C@@H](O)[C@@H]1O`, the outcome in [3], in [4], in data set [7], in data set [12], in data set [13] and in data set [14] was Active. For the same molecule, in [5], the inhibition entry is “inactive”. The outcome in data set [6], in [8], in data set [9], in data set [10] and in data set [11] was inactive.
For the molecule `OC[C@H]1O[C@@H](Oc2cc(O)cc(/C=C/c3ccc(O)cc3)c2)[C@H](O)[C@@H](O)[C@@H]1O`, the result in data set [3], in [4], in data set [7], in [12], in data set [13] and in data set [14] was Active. Moreover, the inhibition entry in [5] was “inactive”. The outcome in data set [6], in [8], in [9], in [10] and in [11] was inactive.
On to `CCCCCCCC(=O)OC[C@H]1O[C@@H](Oc2cc(O)cc(/C=C/c3ccc(O)cc3)c2)[C@H](O)[C@@H](O)[C@@H]1O`, for which the result in data set [3], in [4], in data set [6], in data set [7], in [8] and in data set [10] was Active. Further, the outcome in data set [15], in data set [11], in data set [17], in data set [12], in [13] and in [14] was Active. The result in [9] was inactive. Also, the Stability result in data set [16] is reported as “Stable”. For the same molecule, the inhibition entry in data set [1] was “Active”.
With `Oc1ccc(/C=C/c2cc(O)cc(O)c2)cc1` [RESVERATROL], the result in data set [3], in [4], in [7], in [15], in data set [17] and in data set [12] was Active. In addition, the outcome in data set [13] and in [14] was Active. The inhibition result in [5] and in [18] was “Active” in each case. The result in data set [6], in data set [8], in data set [9], in data set [10] and in data set [11] was inactive. Moreover, the Stability result in [16] and in [19] was “Stable” each time.
As to `OC[C@H]1O[C@@H](Oc2ccc(/C=C/c3cc(O)cc(O[C@@H]4O[C@H](CO)[C@@H](O)[C@H](O)[C@H]4O)c3)cc2)[C@H](O)[C@@H](O)[C@@H]1O`, in [5], the inhibition entry is “inactive”.
Consider `CCCCCCCCCCCC(=O)OC[C@H]1O[C@@H](Oc2cc(O)cc(/C=C/c3ccc(O)cc3)c2)[C@H](O)[C@@H](O)[C@@H]1O`, for which the inhibition result in data set [1] is “Active”. Also, in [2], the Activity entry is on record as “Toxic”.
With `CCCC(=O)OC[C@H]1O[C@@H](Oc2cc(O)cc(/C=C/c3ccc(O)cc3)c2)[C@H](O)[C@@H](O)[C@@H]1O`, the result in data set [3], in data set [4], in data set [6], in data set [7], in data set [8] and in data set [10] was Active. Besides, the outcome in data set [15], in data set [11], in data set [17], in data set [12], in data set [13] and in [14] was Active. Also, the outcome in data set [9] was inactive. The Stability entry in [16] was “Stable”. The inhibition result in data set [1] was “Active”.
Consider `OC[C@H]1O[C@@H](Oc2ccc(/C=C/c3cc(O)cc(O)c3)cc2)[C@H](O)[C@@H](O)[C@@H]1O`, for which the inhibition entry in data set [5] was “Active”.
With `CCCCCCCCCCCCCCCCCC(=O)OC[C@H]1O[C@@H](Oc2cc(O)cc(/C=C/c3ccc(O)cc3)c2)[C@H](O)[C@@H](O)[C@@H]1O`, the inhibition entry in data set [1] is “Active”. The Activity entry in [2] is given as “Toxic”.
